Reference: PubChem BioAssay AID624466 (The Scripps Research Institute Molecular Screening Center, 2012)
Hit rate of the full screen: of about 360,000 compounds, about 5,400 (1.5%) were called active. The sample holds actives, similar compounds and a random draw of the others, so the mix is not that of the screen.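 Rule for the calls: active = inhibition above a per-plate cutoff, the mean inhibition of test compounds on that plate plus 3 SD (cut at about 49% in these data); inactive = the rest.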

The compounds below were run against Trace amine-associated receptor 1 (Homo sapiens) (UniProt Q96RJ0) (assay: blockers of beta-PEA-driven TAAR1 calcium signal – Fluo-8 calcium fluorescence, CHO RD-HGA16 cells, primary screen (AID 624466;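 note: 0% = DMSO plus EC80 beta-PEA response and 100% = DMSO alone without agonist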)). Conditions: CHO RD-HGA16 TAAR1, Fluo-8 calcium fluorescence, antagonist; at 3 µM; hits give high values.
Trace amine-associated receptor 1 (Homo sapiens), sequence (Q96RJ0 whole entry, looked up, the tested form may be a part): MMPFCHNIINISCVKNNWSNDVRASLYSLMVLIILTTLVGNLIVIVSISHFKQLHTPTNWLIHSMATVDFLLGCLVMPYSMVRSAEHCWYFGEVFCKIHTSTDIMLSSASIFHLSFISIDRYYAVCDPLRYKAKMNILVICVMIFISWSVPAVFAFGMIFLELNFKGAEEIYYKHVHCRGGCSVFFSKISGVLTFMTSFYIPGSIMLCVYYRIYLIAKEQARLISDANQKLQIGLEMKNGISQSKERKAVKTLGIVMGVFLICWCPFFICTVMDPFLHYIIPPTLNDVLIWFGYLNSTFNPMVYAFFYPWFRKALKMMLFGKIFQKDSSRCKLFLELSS
How it was run: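 Test system – hTAAR1-expressing CHO RD-HGA16 cells, Gα16-coupled · Also added – β-PEA at EC80 concentration, post-compound challenge · Compound – 3 µM, single point · Incubation – dye loading 75 min at 37 °C, then 30 min room temperature · Measured by – Fluo-8 intracellular calcium dye fluorescence, real-time kinetic reads · Benchmarks – vehicle and agonist controls · Replicates – singlicate, one well per test compound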

inhibition, active:
CC(=O)Nc1ccc(-c2csc(NC(=O)Nc3ccccc3)n2)cc1 63.2%, O=C(NCC1CCCO1)c1cc2c([nH]c3ccccc32)c(-c2ccc(F)cc2)n1 (centres undefined) 74.8%, Cc1ccc(/C=C/C(=O)Nc2ccc([N+](=O)[O-])c(NC(=O)/C=C/c3ccc(C)o3)c2)o1 48.8%, COC(=O)c1sccc1NC(=O)c1cc(OC)c(OC)c(OC)c1 52.3%, c1ccc(C2CNCc3c2ccc2ccccc32)cc1 (centres undefined) 81.3%, O=C1C=C(c2ccc(Cl)cc2)C(=O)N1Nc1ccccc1 74.6%, Cc1ccc(NC(=O)c2ccc(CSc3ncnc4nc[nH]c34)cc2)c(C)c1 56.7%, O=C(Nc1cccc(NC(=O)c2ccc(Br)cc2)c1)c1ccccc1 66%, O=C(COC(=O)CCCSc1nc2ccccc2[nH]1)Nc1ccc(Oc2ccccc2)cc1 67.1%, CCOc1ccc(N2CC(C(=O)N/N=C/c3sccc3C)CC2=O)cc1 (centres undefined) 105%, CC(=O)N1CCN(C(=O)c2cc(-c3ccc(Cl)s3)nc3ccccc23)CC1 52%, CCOC(=O)C1=CN(Cc2ccc(Br)cc2)S(=O)(=O)NC1C (centres undefined) 49.1%

inhibition, inactive:
Nc1nc2c(ncn2[C@@H]2O[C@H](C(=O)N[C@H](Cc3ccccc3)C(=O)NCC3CCCCC3)[C@@H](O)[C@H]2O)c(=O)[nH]1 -12.4%, O=C(Cn1cncn1)N/N=C/c1c2ccccc2cc2ccccc12 -12.2%, Cc1ccc(S(=O)(=O)N[C@H](CO)C(C)C)cc1 -9.25%, NC(c1ccccc1)c1csc(NC(=O)Nc2cccc(C(F)(F)F)c2)n1 (centres undefined) 35.6%, Cc1ccc(NC(=O)Nc2cc(-c3ccccc3)nn2C)cc1Cl 8.7%, CCCC(CNC(=O)COC(=O)C1=NNC(=O)CC1)c1ccc(Cl)cc1Cl (centres undefined) -3.84%, COCCCNC(=O)C1CC(=O)N(c2ccc(C)cc2)C1 (centres undefined) -3.91%, COc1ccc2cc(C(=O)NCC3CCCO3)[nH]c2c1 (centres undefined) -16.3%, O=C(NCCCO)c1cc2c([nH]c3ccccc32)c(-c2ccc(F)cc2)n1 23.9%, CC(=O)Nc1cccc(-c2cc(NC=O)c3ncc(-c4ccc(F)c(Cl)c4)n3c2)c1 39%, Cc1c(C)n2c(SCC(=O)N3CCCC3)nnc2[nH]c1=O -9.03%, CN1CCCCC(NC(=O)C(C)(C)C)C1=O (centres undefined) -14%, Cc1ccc(/C=C/C(=O)Nc2cc(S(=O)(=O)N3CCCCCC3)ccc2OCC(F)(F)F)o1 -13.9%, COC(=O)/C=C\C(=O)Nc1cccc([N+](=O)[O-])c1 -1.13%, CC(C(=O)N=Nc1c(O)n(C)c2ccc(Br)cc12)n1cnc2ccccc2c1=O (centres undefined) -6.29%, COCc1[nH]nc2c1C(c1ccccc1)N(c1ccccc1)C2=O (centres undefined) -20.8%, O=[N+]([O-])c1ccc(N2CCNCC2)cc1NCc1cccnc1 13.4%, COC(=O)c1sccc1NC(=O)CCC1CCCC1 15.8%, COc1ccc(Cc2nnc(NC(=O)c3cc(OC)c(OC)c(OC)c3)s2)cc1OC -43.4%, CCOC(=O)[C@]12CCC=C1N(Cc1ccco1)C(=O)[C@H](CC(=O)NCc1cccc(C(F)(F)F)c1)C2 -12.7%, COC(=O)C1=C(C)N(Cc2ccccc2C(F)(F)F)C(=NCc2ccc(C(F)(F)F)cc2)NC1c1ccc(F)cc1 (centres undefined) -31.9%, CCCCCCCCNS(=O)(=O)CCNC1CCCCC1 -6.98%, OC(c1ccccc1)(c1ccccc1)C1CCN(CCCOc2ccccc2)CC1 19.2%, COC(=O)[C@]12C[C@H](CC(=O)NCCC(C)C)C(=O)N(CCc3ccc(OC)c(OC)c3)C1=C[C@H](C(C)(C)C)O[C@@H]2C -15.9%, CCOC(=O)C1=CN(Cc2ccc(Br)cc2)S(=O)(=O)N(C)C1C (centres undefined) 17.8%, CCOC(=O)C1(C)CCCN(C(=O)c2ccc(N(C)C)cc2)C1 (centres undefined) -13.8%, CC(=O)N1Cc2cc(C(=O)NCc3cccc(F)c3)nc(-c3cccc(C4=CCCCC4)c3)c2[C@H]1CCO 18.2%, CC(C)C[C@H]1CNC(=O)C(=O)N1C[C@H]1CCCN1C[C@H](Cc1ccc(O)cc1)N1C[C@H](CC(C)C)N(CC2CCCCCC2)C(=O)C1=O 6.77%, CC(C)(C)Nc1c(N)c(=O)oc2ccccc12 15%, C[C@@H](CN1C2=NC[C@@H](Cc3ccccc3)N2C[C@H]1Cc1ccc(O)cc1)NC(=O)CCC1CCCCC1 -6.17%, CCCNC(=O)C[C@@H]1CC[C@@H]2[C@H](COC[C@H](O)CN2C(=O)c2cc(Cl)cc(Cl)c2)O1 -27.3%, CN(CC(=O)Nc1c(Cl)cccc1Cl)C(=O)CNC(=O)C1CCCCC1 -8.13%, COc1ccc(CNS(=O)(=O)c2cc(Br)ccc2Br)cc1 -2.96%, CC1(C(=O)NCc2ccccc2)CN(S(C)(=O)=O)CC(=O)N1CC(F)(F)F (centres undefined) -8.96%, COc1ccccc1-c1cc(NC(C)=O)c2ncc(-c3ccc(F)cc3)n2c1 11%, COc1ccc(C(=O)N(C)Cc2ccc(OC)c(OC)c2OC)cc1S(=O)(=O)N1CCOCC1 -9.36%, COc1ccc(S(=O)(=O)N(CC(=O)N/N=C/c2ccc(C(=O)O)cc2)Cc2ccccc2)cc1OC -28.3%, NC(=O)c1ccsc1NC(=O)COC(=O)COc1ccc(C=O)cc1 24.6%, COc1ccc(C(=O)OCC(=O)c2ccc(C)c(S(=O)(=O)N3CCOCC3)c2)cc1OC 47.7%, Cc1cc(Cl)ccc1OCCCC(=O)NCc1ccccn1 2.84%, COCOCCn1cc(CN2CCS(=O)(=O)N(Cc3ccc(-c4cccc(N(C)C)c4)cc3)C(CC(C)C)C2=O)nn1 (centres undefined) 1.52%, Cn1nccc1/C=N\NC(=O)c1ccc(Cl)cc1 -23%, COc1ccc(CCNC(=O)c2ccccc2-c2ccccc2C(=O)O)cc1OC -6.06%, CC(C)c1cc(Cn2c3ccccc3c(=O)n2C(C)Cn2cc(C3CC3)nn2)on1 (centres undefined) -16%, CC(C)C(=O)Nc1ccc2c3c(cccc13)CC2 -5.92%, COc1cccc(CNc2nc(NCc3ccccc3OC)nc3ccsc23)c1 36.8%, CCCCNc1cccc2c1S(=O)(=O)N[C@@H](C)CO2 4.47%
